Converted amounts (≈) assume the structure as drawn.
Assays:
Klebsiella pneumoniae [1] = test: Antibacterial activity against Klebsiella pneumoniae at 1 mg/mL after 18 hrs by disc diffusion assay; assay type: functional; settings: read-out: IZ
How it was run: (§1)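 Bacteria were grown in nutrient broth at 37 °C for 18 h on a rotary shaker at 150 rpm. Compounds were dissolved in DMF. Nutrient agar plates were dried at 35–36 °C for about 30 min, and test strains were spread on the surface. Discs were applied, and plates were inverted and incubated at 37 °C. A DMF blank was run.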

Klebsiella pneumoniae [2] = test: Antibacterial activity against Klebsiella pneumoniae at 2 mg/mL after 18 hrs by disc diffusion assay; assay type: functional; settings: read-out: IZ; how it was run: as §1
Brain [3] = test: Antioxidant activity in Wistar rat brain assessed as inhibition of lipid peroxidation; assay type: functional, tissue-based
Bacillus subtilis [4] = test: Antibacterial activity against Bacillus subtilis at 1 mg/mL after 18 hrs by disc diffusion assay; assay type: functional; settings: read-out: IZ; how it was run: as §1
Escherichia coli [5] = test: Antibacterial activity against Escherichia coli at 1 mg/mL after 18 hrs by disc diffusion assay; assay type: functional; settings: read-out: IZ; how it was run: as §1
Staphylococcus aureus [6] = test: Antibacterial activity against Staphylococcus aureus after 18 hrs; assay type: functional
Catalase = target: T1, Catalase (Rattus norvegicus, UniProt P04762); test: Inhibition of catalase in Wistar rat brain
T1 sequence (P04762 whole entry): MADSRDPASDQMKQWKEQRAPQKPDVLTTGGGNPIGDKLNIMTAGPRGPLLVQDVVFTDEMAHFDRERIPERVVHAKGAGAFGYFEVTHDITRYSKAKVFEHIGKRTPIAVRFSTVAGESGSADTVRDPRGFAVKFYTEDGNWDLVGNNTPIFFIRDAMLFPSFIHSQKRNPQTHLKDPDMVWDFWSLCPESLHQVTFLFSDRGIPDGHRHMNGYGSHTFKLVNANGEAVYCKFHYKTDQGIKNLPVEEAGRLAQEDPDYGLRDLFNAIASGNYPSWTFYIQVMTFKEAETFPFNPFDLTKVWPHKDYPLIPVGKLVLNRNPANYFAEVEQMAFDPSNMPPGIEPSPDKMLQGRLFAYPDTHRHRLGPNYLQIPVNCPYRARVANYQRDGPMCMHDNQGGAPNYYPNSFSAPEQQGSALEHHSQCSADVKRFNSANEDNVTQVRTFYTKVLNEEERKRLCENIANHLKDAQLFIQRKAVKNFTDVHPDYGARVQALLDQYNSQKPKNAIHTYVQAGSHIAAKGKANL

Bacillus subtilis [7] = test: Antibacterial activity against Bacillus subtilis at 2 mg/mL after 18 hrs by disc diffusion assay; assay type: functional; settings: read-out: IZ; how it was run: as §1
Brain [8] = test: Antioxidant activity in Wistar rat brain assessed as superoxide dismutase content; assay type: functional
Brain [9] = test: Antioxidant activity in Wistar rat brain assessed as glutathione content; assay type: functional
How it was run: (§2)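 Wistar rat brain was homogenised 1:40 (w/v) in 0.1 M phosphate buffer, pH 7.4, with 1 mM EDTA. Total glutathione (GSH + GSSG) and reduced GSH were assayed spectrophotometrically from optical density, using net rate against a standard-curve slope and intercept, times a dilution factor. Homogenate protein was measured by the Lowry method.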

Bacillus subtilis [10] = test: Antibacterial activity against Bacillus subtilis after 18 hrs; assay type: functional
Brain [11] = test: Antioxidant activity in Wistar rat brain assessed as reduction in glutathione content; assay type: functional, tissue-based; how it was run: as §2
Escherichia coli [12] = test: Antibacterial activity against Escherichia coli at 2 mg/mL after 18 hrs by disc diffusion assay; assay type: functional; settings: read-out: IZ; how it was run: as §1
Klebsiella pneumoniae [13] = test: Antibacterial activity against Klebsiella pneumoniae after 18 hrs; assay type: functional
Brain [14] = test: Antioxidant activity in Wistar rat brain assessed as lipid peroxidation; assay type: functional, tissue-based
Brain [15] = test: Antioxidant activity in Wistar rat brain assessed as catalase content; assay type: functional
Escherichia coli [16] = test: Antibacterial activity against Escherichia coli after 18 hrs; assay type: functional
[17] = Inhibition of superoxide dismutase in Wistar rat brain; assay type: tissue-based
Staphylococcus aureus [18] = test: Antibacterial activity against Staphylococcus aureus at 1 mg/mL after 18 hrs by disc diffusion assay; assay type: functional; settings: read-out: IZ; how it was run: as §1
Staphylococcus aureus [19] = test: Antibacterial activity against Staphylococcus aureus at 2 mg/mL after 18 hrs by disc diffusion assay; assay type: functional; settings: read-out: IZ; how it was run: as §1

## COc1ccc2c3c1O[C@H]1C[C@@H](OP(=O)(SCCO)N(CCCl)CCCl)C=C[C@@]31CCN(C)C2 (stereo not given in full)
Klebsiella pneumoniae [1]
  zone of inhibition at 1000 µg/mL: 2.08 mm
Klebsiella pneumoniae [2]
  zone of inhibition at 2000 µg/mL: 6.46 mm
Brain [3]
  EC50: 1.33 mg/L (≈ 2.41 µM)
Bacillus subtilis [4]
  zone of inhibition at 1000 µg/mL: 1.72 mm
Escherichia coli [5]
  zone of inhibition at 1000 µg/mL: 1.14 mm
Staphylococcus aureus [6]
  MIC: 0.21 mg/L (≈ 0.381 µM)
Catalase
  EC50: 1.67 mg/L (≈ 3.03 µM)
Bacillus subtilis [7]
  zone of inhibition at 2000 µg/mL: 3.01 mm
Brain [8]
  Activity: 29.55 µg/mL
Brain [9]
  Activity: 4.92 µg/mL
Bacillus subtilis [10]
  MIC: 0.13 mg/L (≈ 0.236 µM)
Brain [11]
  EC50: 1.11 mg/L (≈ 2.01 µM)
Escherichia coli [12]
  zone of inhibition at 2000 µg/mL: 2.21 mm
Klebsiella pneumoniae [13]
  MIC: 0.59 mg/L (≈ 1.07 µM)
Brain [14]
  Activity: 71.2 µg/mL
Brain [15]
  Activity: 285.32 µg/mL
Escherichia coli [16]
  MIC: 0.26 mg/L (≈ 0.471 µM)
[17]
  EC50: 1.62 mg/L (≈ 2.94 µM)
Staphylococcus aureus [18]
  zone of inhibition at 1000 µg/mL: 1.53 mm
Staphylococcus aureus [19]
  zone of inhibition at 2000 µg/mL: 3.09 mm

## COc1ccc2c3c1O[C@H]1C[C@@H](OP(=O)(OCCO)Oc4ccc([N+](=O)[O-])cc4)C=C[C@@]31CCN(C)C2 (stereo not given in full)
Klebsiella pneumoniae [1]
  zone of inhibition at 1000 µg/mL: 2.69 mm
Klebsiella pneumoniae [2]
  zone of inhibition at 2000 µg/mL: 4.96 mm
Brain [3]
  EC50: 3.17 mg/L (≈ 5.95 µM)
Bacillus subtilis [4]
  zone of inhibition at 1000 µg/mL: 2.61 mm
Escherichia coli [5]
  zone of inhibition at 1000 µg/mL: 1.53 mm
Staphylococcus aureus [6]
  MIC: 1.09 mg/L (≈ 2.05 µM)
Catalase
  EC50: 3.28 mg/L (≈ 6.16 µM)
Bacillus subtilis [7]
  zone of inhibition at 2000 µg/mL: 3.71 mm
Brain [8]
  Activity: 29.41 µg/mL
Brain [9]
  Activity: 5.21 µg/mL
Bacillus subtilis [10]
  MIC: 0.25 mg/L (≈ 0.469 µM)
Brain [11]
  EC50: 2.82 mg/L (≈ 5.3 µM)
Escherichia coli [12]
  zone of inhibition at 2000 µg/mL: 5.01 mm
Klebsiella pneumoniae [13]
  MIC: 0.39 mg/L (≈ 0.732 µM)
Brain [14]
  Activity: 72.1 µg/mL
Brain [15]
  Activity: 286.43 µg/mL
Escherichia coli [16]
  MIC: 0.67 mg/L (≈ 1.26 µM)
[17]
  EC50: 3.28 mg/L (≈ 6.16 µM)
Staphylococcus aureus [18]
  zone of inhibition at 1000 µg/mL: 1.9 mm
Staphylococcus aureus [19]
  zone of inhibition at 2000 µg/mL: 4.27 mm

## COc1ccc2c3c1O[C@H]1C[C@@H](OP(=O)(NCCN)N(CCCl)CCCl)C=C[C@@]31CCN(C)C2 (stereo not given in full)
Klebsiella pneumoniae [1]
  zone of inhibition at 1000 µg/mL: 2.89 mm
Klebsiella pneumoniae [2]
  zone of inhibition at 2000 µg/mL: 4.8 mm
Brain [3]
  EC50: 2.88 mg/L (≈ 5.4 µM)
Bacillus subtilis [4]
  zone of inhibition at 1000 µg/mL: 1.57 mm
Escherichia coli [5]
  zone of inhibition at 1000 µg/mL: 2.33 mm
Staphylococcus aureus [6]
  MIC: 0.49 mg/L (≈ 0.919 µM)
Catalase
  EC50: 2.73 mg/L (≈ 5.12 µM)
Bacillus subtilis [7]
  zone of inhibition at 2000 µg/mL: 3.9 mm
Brain [8]
  Activity: 30.29 µg/mL
Brain [9]
  Activity: 4.84 µg/mL
Bacillus subtilis [10]
  MIC: 0.12 mg/L (≈ 0.225 µM)
Brain [11]
  EC50: 2.43 mg/L (≈ 4.56 µM)
Escherichia coli [12]
  zone of inhibition at 2000 µg/mL: 4.9 mm
Klebsiella pneumoniae [13]
  MIC: 0.33 mg/L (≈ 0.619 µM)
Brain [14]
  Activity: 72.5 µg/mL
Brain [15]
  Activity: 285.48 µg/mL
Escherichia coli [16]
  MIC: 0.55 mg/L (≈ 1.03 µM)
[17]
  EC50: 2.77 mg/L (≈ 5.19 µM)
Staphylococcus aureus [18]
  zone of inhibition at 1000 µg/mL: 2.35 mm
Staphylococcus aureus [19]
  zone of inhibition at 2000 µg/mL: 3.51 mm

## COc1ccc2c3c1O[C@H]1C[C@@H](OP(=O)(OCCO)N(CCCl)CCCl)C=C[C@@]31CCN(C)C2 (stereo not given in full)
Klebsiella pneumoniae [1]
  zone of inhibition at 1000 µg/mL: 1.65 mm
Klebsiella pneumoniae [2]
  zone of inhibition at 2000 µg/mL: 4.76 mm
Brain [3]
  EC50: 2.87 mg/L (≈ 5.36 µM)
Bacillus subtilis [4]
  zone of inhibition at 1000 µg/mL: 1.63 mm
Escherichia coli [5]
  zone of inhibition at 1000 µg/mL: 1.57 mm
Staphylococcus aureus [6]
  MIC: 0.42 mg/L (≈ 0.784 µM)
Catalase
  EC50: 2.21 mg/L (≈ 4.13 µM)
Bacillus subtilis [7]
  zone of inhibition at 2000 µg/mL: 4.89 mm
Brain [8]
  Activity: 29.02 µg/mL
Brain [9]
  Activity: 4.67 µg/mL
Bacillus subtilis [10]
  MIC: 0.28 mg/L (≈ 0.523 µM)
Brain [11]
  EC50: 2.02 mg/L (≈ 3.77 µM)
Escherichia coli [12]
  zone of inhibition at 2000 µg/mL: 3.18 mm
Klebsiella pneumoniae [13]
  MIC: 0.57 mg/L (≈ 1.06 µM)
Brain [14]
  Activity: 68.2 µg/mL
Brain [15]
  Activity: 291.27 µg/mL
Escherichia coli [16]
  MIC: 0.5 mg/L (≈ 0.934 µM)
[17]
  EC50: 1.98 mg/L (≈ 3.7 µM)
Staphylococcus aureus [18]
  zone of inhibition at 1000 µg/mL: 3.03 mm
Staphylococcus aureus [19]
  zone of inhibition at 2000 µg/mL: 5.02 mm

— ChEMBL document CHEMBL1154647, “Synthesis, spectral characterization and biological evaluation of phosphorylated derivatives of galanthamine” (Eur J Med Chem, 2010)
